ChEMBL document CHEMBL1148584, “Effect of polyamine homologation on the transport and biological properties of heterocyclic amidines” (J Med Chem, 2006)
Blank lines part the entries; values can stand above or below the compound they belong to.

Legend:
[1] = tested on: L1210; assay: Intracellular level of spermidine in L1210 cells in the presence of DFMO at 25 uM; format: functional, cell-based; settings: Mus musculus
Procedure, shortened: (§1)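 L1210 cells in RPMI 1640/10% FCS with 2 mM aminoguanidine, seeded at 4 × 10⁴ cells/mL. Conjugate, with or without 5 mM DFMO, added at seeding; cells cultured 48 h, washed in cold NaCl, and extracted with 0.2 N HClO₄. Conjugate and free putrescine, spermidine and spermine quantified by ion-pair HPLC (UV 254 nm, fluorescence ex 345/em 455 nm); normalised to protein. Student's t-test, p<0.05.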

[2] = tested on: L1210; assay: Intracellular level of putrescine in L1210 cells in the presence of DFMO at 25 uM; format: functional, cell-based; settings: Mus musculus; procedure, shortened: as §1
[3] = tested on: L1210; assay: Intracellular level of spermidine in L1210 cells in the absence of DFMO at 25 uM; format: functional, cell-based; settings: Mus musculus; procedure, shortened: as §1
[4] = tested on: CHO-MG; assay: Cellular uptake in CHO-MG cells at 50 uM; format: ADME, cell-based, Cricetulus griseus; settings: chinese hamster
Procedure, shortened: (§2)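 CHO (RPMI 1640, 10% FCS, 2 mM aminoguanidine) and CHO-MG (plus L-proline) cells seeded at 2 × 10⁵ cells/mL. Conjugate added 24 h after seeding and cells harvested 24 h later, then washed in cold 0.14 M NaCl and sonicated in 0.2 N HClO₄. Supernatant analysed by ion-pair reversed-phase HPLC (n-octanesulfonate), expressed as nmol/mg protein; mean ± SD of three determinations.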

[5] = tested on: CHO-MG; assay: Inhibition of cell growth in CHO-MG cells in the presence of DFMO; format: functional, cell-based; settings: Cricetulus griseus
Procedure, shortened: (§3)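 L1210 cells seeded at 5 × 10⁴ cells/mL with conjugate added at seeding; CHO/CHO-MG plated at 2 × 10³ cells/mL with conjugate added after overnight (24 h). 5 mM DFMO added together with conjugate; medium contains 2 mM aminoguanidine. After 48 h, growth read by MTT formazan absorbance at 540 nm. IC50 is 50% growth inhibition; mean of three determinations.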

[6] = molecular target: Phosphodiesterase 1 (Bos taurus, UniProt Q01061+P14100); assay: Inhibition of bovine calmodulin-activated cAMP dependent phosphodiesterase; format: protein assay
Procedure, shortened: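 Crude bovine heart PDE preparation containing calmodulin and Ca²⁺ (0.2 milliunit). Incubated 20 min at 37 °C with 0.1 mM [8-³H]cAMP and graded drug concentrations in 30 mM Tris-HCl, 3 mM MgSO₄, 0.6 mM AMP. Stopped with ZnSO₄; Ba(OH)₂ precipitated AMP with BaSO₄; supernatant radioactivity counted. IC50 is the concentration giving 50% inhibition.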

[7] = tested on: L1210; assay: Intracellular level of spermine in L1210 cells in the absence of DFMO at 25 uM; format: functional, cell-based; settings: Mus musculus; procedure, shortened: as §1
[8] = tested on: L1210; assay: Intracellular level of spermine in L1210 cells in the presence of DFMO at 25 uM; format: functional, cell-based; settings: Mus musculus; procedure, shortened: as §1
[9] = tested on: L1210; assay: Intracellular level of conjugate in L1210 cells in the absence of DFMO at 25 uM; format: functional, cell-based; settings: Mus musculus; procedure, shortened: as §1
[10] = tested on: CHO; assay: Cellular uptake in CHO cells at 50 uM; format: ADME, cell-based, Cricetulus griseus; settings: chinese hamster; procedure, shortened: as §2
[11] = Selectivity for uptake CHO cell line over CHO-MG cell line at 50 uM; format: functional, Cricetulus griseus
Procedure, shortened: (§4)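 Ratio of intracellular conjugate level in CHO over CHO-MG cells. Both lines were exposed to conjugate 24 h after seeding at 2 × 10⁵ cells/mL, for 24 h with 2 mM aminoguanidine in the medium. Levels were measured by ion-pair HPLC of perchloric extracts and normalised to protein (nmol/mg).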

[12] = tested on: L1210; assay: Intracellular level of putrescine in L1210 cells in the absence of DFMO at 25 uM; format: functional, cell-based; settings: Mus musculus; procedure, shortened: as §1
[13] = tested on: L1210; assay: Intracellular level of conjugate in L1210 cells in the presence of DFMO at 25 uM; format: functional, cell-based; settings: Mus musculus; procedure, shortened: as §1
[14] = tested on: L1210; assay: Intracellular level of conjugate in L1210 cells in the presence of DFMO at 10 uM; format: functional, cell-based; settings: Mus musculus; procedure, shortened: as §1
[15] = tested on: L1210; assay: Intracellular level of spermidine in L1210 cells in the absence of DFMO at 10 uM; format: functional, cell-based; settings: Mus musculus; procedure, shortened: as §1
[16] = tested on: CHO; assay: Inhibition of cell growth in CHO cells in the presence of DFMO; format: functional, cell-based; settings: Cricetulus griseus; procedure, shortened: as §3
[17] = tested on: L1210; assay: Intracellular level of putrescine in L1210 cells in the presence of DFMO at 10 uM; format: functional, cell-based; settings: Mus musculus; procedure, shortened: as §1
[18] = tested on: L1210; assay: Intracellular level of spermine in L1210 cells in the presence of DFMO at 10 uM; format: functional, cell-based; settings: Mus musculus; procedure, shortened: as §1
[19] = tested on: L1210; assay: Inhibition of cell growth in L1210 cells in the presence of DFMO; format: functional, cell-based; settings: Mus musculus; procedure, shortened: as §3
[20] = tested on: L1210; assay: Intracellular level of spermine in L1210 cells in the absence of DFMO at 10 uM; format: functional, cell-based; settings: Mus musculus; procedure, shortened: as §1
[21] = tested on: L1210; assay: Intracellular level of conjugate in L1210 cells in the absence of DFMO at 10 uM; format: functional, cell-based; settings: Mus musculus; procedure, shortened: as §1
[22] = tested on: L1210; assay: Intracellular level of putrescine in L1210 cells in the absence of DFMO at 10 uM; format: functional, cell-based; settings: Mus musculus; procedure, shortened: as §1
[23] = tested on: L1210; assay: Intracellular level of spermidine in L1210 cells in the presence of DFMO at 10 uM; format: functional, cell-based; settings: Mus musculus; procedure, shortened: as §1
[24] = tested on: CHO-MG; assay: Cellular uptake in CHO-MG cells at 25 uM; format: ADME, cell-based, Cricetulus griseus; settings: chinese hamster; procedure, shortened: as §2
[25] = Selectivity for uptake in CHO cell line over CHO-MG cell line at 25 uM; format: functional, Cricetulus griseus; procedure, shortened: as §4
[26] = tested on: CHO; assay: Cellular uptake in CHO cells at 25 uM; format: ADME, cell-based, Cricetulus griseus; settings: chinese hamster; procedure, shortened: as §2
[27] = tested on: L1210; assay: Intracellular level of spermidine in L1210 cells in the presence of DFMO at 20 uM; format: functional, cell-based; settings: Mus musculus; procedure, shortened: as §1
[28] = tested on: L1210; assay: Intracellular level of putrescine in L1210 cells in the presence of DFMO at 20 uM; format: functional, cell-based; settings: Mus musculus; procedure, shortened: as §1
[29] = tested on: L1210; assay: Intracellular level of conjugate in L1210 cells in the absence of DFMO at 20 uM; format: functional, cell-based; settings: Mus musculus; procedure, shortened: as §1
[30] = tested on: L1210; assay: Intracellular level of spermine in L1210 cells in the presence of DFMO at 20 uM; format: functional, cell-based; settings: Mus musculus; procedure, shortened: as §1
[31] = tested on: L1210; assay: Intracellular level of putrescine in L1210 cells in the absence of DFMO at 20 uM; format: functional, cell-based; settings: Mus musculus; procedure, shortened: as §1
[32] = tested on: L1210; assay: Intracellular level of spermidine in L1210 cells in the absence of DFMO at 20 uM; format: functional, cell-based; settings: Mus musculus; procedure, shortened: as §1
[33] = tested on: L1210; assay: Intracellular level of spermine in L1210 cells in the absence of DFMO at 20 uM; format: functional, cell-based; settings: Mus musculus; procedure, shortened: as §1
[34] = tested on: L1210; assay: Intracellular level of polyamine in L1210 cells in the presence of DFMO at 20 uM; format: functional, cell-based; settings: Mus musculus; procedure, shortened: as §1

Drug uptake [4]: 0.66 nmol/mg | IC50 [6]: 19 µM | Drug uptake [10]: 0.66 nmol/mg | IC50 [19]: 1 µM
SMILES: CC1C[C@]2(C)C(NCCCNCCCCNCCCN)=Nc3ccccc3[C@@H]2N(C)c2ccccc21 (stereo partly specified)
Drug uptake [14]: 1.5 nmol/mg | IC50 [5]: 27 µM | Drug uptake [15]: 18 nmol/mg | IC50 [16]: 9.1 µM | Drug uptake [17]: 0.04 nmol/mg | Selectivity ratio [11]: 1 | Drug uptake [18]: 5.8 nmol/mg | Drug uptake [20]: 9.7 nmol/mg | Drug uptake [21]: 0.59 nmol/mg | Drug uptake [22]: 1.5 nmol/mg | Drug uptake [23]: 0.49 nmol/mg

Drug uptake [24]: 7.2 nmol/mg | IC50 [6]: 70 µM | Drug uptake [26]: 8.1 nmol/mg | IC50 [19]: 56 µM
SMILES: CNc1cccc2c1[C@H](C)C[C@]1(C)C(NCCCCN)=Nc3ccccc3[C@H]21
IC50 [5]: 30 µM | Drug uptake [27]: 2.1 nmol/mg | Selectivity ratio [25]: 1.1 | IC50 [16]: 57 µM | Drug uptake [28]: 1 nmol/mg | Drug uptake [29]: 23 nmol/mg | Drug uptake [30]: 10 nmol/mg | Drug uptake [31]: 1.6 nmol/mg | Drug uptake [32]: 14 nmol/mg | Drug uptake [33]: 8.9 nmol/mg | Drug uptake [34]: 8.2 nmol/mg

Drug uptake [24]: 3.3 nmol/mg | IC50 [6]: 116 µM | Drug uptake [26]: 3.6 nmol/mg | IC50 [19]: 54 µM
SMILES: CC1C[C@]2(C)C(NCCCCN)=Nc3ccccc3[C@@H]2N(C)c2ccccc21 (stereo partly specified)
IC50 [5]: 24 µM | Drug uptake [27]: 0.87 nmol/mg | Selectivity ratio [25]: 1.1 | IC50 [16]: 45 µM | Drug uptake [28]: 0.7 nmol/mg | Drug uptake [29]: 13 nmol/mg | Drug uptake [30]: 9 nmol/mg | Drug uptake [31]: 0.85 nmol/mg | Drug uptake [32]: 11 nmol/mg | Drug uptake [33]: 6.3 nmol/mg | Drug uptake [34]: 8.2 nmol/mg

Continued, compound first:

SMILES: CNc1cccc2c1[C@H](C)C[C@]1(C)C(NCCCNCCCCN)=Nc3ccccc3[C@H]21
Drug uptake [1]: 1.5 nmol/mg | Drug uptake [2]: 0.02 nmol/mg | Drug uptake [3]: 24 nmol/mg | Drug uptake [4]: 1.2 nmol/mg | IC50 [5]: > 100 µM | IC50 [6]: 22 µM | Drug uptake [7]: 11 nmol/mg | Drug uptake [8]: 8.9 nmol/mg | Drug uptake [9]: 1.2 nmol/mg | Drug uptake [10]: 1.3 nmol/mg | Selectivity ratio [11]: 1 | Drug uptake [12]: 1 nmol/mg | Drug uptake [13]: 1.3 nmol/mg

SMILES: CN(c1ccccc1)C1c2ccccc2N=C(NCCCNCCCCN)C1(C)C (stereo unspecified)
Drug uptake [1]: 1.4 nmol/mg | Drug uptake [2]: 0.12 nmol/mg | Drug uptake [24]: 3.1 nmol/mg | Drug uptake [3]: 21 nmol/mg | IC50 [5]: > 100 µM | IC50 [6]: 30 µM | Drug uptake [7]: 10 nmol/mg | Drug uptake [8]: 10 nmol/mg | Drug uptake [9]: 0.64 nmol/mg | Selectivity ratio [25]: 1 | Drug uptake [26]: 2.9 nmol/mg | Drug uptake [12]: 0.65 nmol/mg | Drug uptake [13]: 0.66 nmol/mg

SMILES: OCCCNC1=Nc2ccccc2CC1
IC50 [6]: > 500 µM

SMILES: CNc1cccc2c1[C@H](C)C[C@]1(C)C(NCCCNCCCCNCCCN)=Nc3ccccc3[C@H]21
Drug uptake [24]: 2.1 nmol/mg | Drug uptake [14]: 2.1 nmol/mg | IC50 [5]: 23 µM | Drug uptake [15]: 16 nmol/mg | IC50 [6]: 10 µM | Selectivity ratio [25]: 1 | IC50 [16]: 11 µM | Drug uptake [17]: 0.04 nmol/mg | Drug uptake [26]: 2.2 nmol/mg | Drug uptake [18]: 7.3 nmol/mg | IC50 [19]: 2.4 µM | Drug uptake [20]: 8.2 nmol/mg | Drug uptake [21]: 0.95 nmol/mg | Drug uptake [22]: 1.4 nmol/mg | Drug uptake [23]: 0.51 nmol/mg

SMILES: NCCCNCCCCNCCCN [SPERMINE]
IC50 [5]: > 100 µM | IC50 [6]: > 500 µM

SMILES: NCCCCN [PUTRESCINE]
IC50 [5]: > 100 µM | IC50 [6]: > 500 µM
